Measurements: ChEMBL document CHEMBL1124347, “Enantioselectivity of muscarinic antagonists. Isomeric 2-cyclohexyl-2-phenyl-5-[(dimethylamino)methyl]-1,3-oxathiolane 3-oxide methiodides” (J Med Chem, 1989)

What was measured:
[1] = molecular target: Muscarinic acetylcholine receptor; assay: Dissociation constant estimated by Schild analysis for antimuscarinic activity in guinea pig bladder; assay type: protein assay, Cavia porcellus
Method in brief: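 Longitudinal bladder strip (2 mm wide, urethra to apex) in PSS at 37 °C, with isometric recording. Tissue was equilibrated 30 min, and carbachol control curves were run as for ileum. Dose ratios (carbachol ED50 after/before antagonist) were taken at 3–4 antagonist concentrations, each tested 4–8 times. pA2 came from Schild plots with slope fixed at −1.0.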

[2] = molecular target: Muscarinic acetylcholine receptor; assay: Dissociation constant estimated by Schild analysis for antimuscarinic activity in guinea pig heart; assay type: protein assay, Cavia porcellus
Method in brief: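 Guinea pig heart preparation with carbachol as agonist and water as solvent for drugs. Dose ratios (carbachol ED50 with/without antagonist) were measured at 3–4 antagonist concentrations, 4–8 replicates each. Parallel untreated tissues monitored sensitivity drift. pA2 was estimated by Schild analysis with slope constrained to −1.0; means ± SE.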

[3] = molecular target: Muscarinic acetylcholine receptor; assay: Dissociation constant estimated by Schild analysis for antimuscarinic activity for guinea pig ileum; assay type: tissue-based, Cavia porcellus
Method in brief: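 Terminal ileum segments (2 cm, taken about 5 cm from the ileocecal junction) in PSS at 37 °C, with isotonic recording. After 30 min equilibration, carbachol dose–response curves were run at 30-min intervals; the second served as control. Antagonist was applied for 30 min, then the carbachol curve repeated. Dose ratios were taken at 3–4 concentrations, n=4–8 each. pA2 came from Schild analysis, slope constrained to −1.0.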

Structure (SMILES)	pA2 [1]	pA2 [2]	pA2 [3]
C[N+](C)(C)C[C@@H]1C[S+]([O-])[C@@](c2ccccc2)(C2CCCCC2)O1.[I-] (mixture of isomers; form 1)	5.83	5.93	5.93
C[N+](C)(C)C[C@@H]1C[S+]([O-])[C@@](c2ccccc2)(C2CCCCC2)O1.[I-] (mixture of isomers; form 2)	7.53	7.45	7.73
C[N+](C)(C)C[C@@H]1C[S@@+]([O-])[C@](c2ccccc2)(C2CCCCC2)O1.[I-] (racemic)	5.89	5.96	6.05
C[N+](C)(C)C[C@@H]1C[S+]([O-])[C@@](c2ccccc2)(C2CCCCC2)O1.[I-] (single isomer, unassigned; (+)-7)	7.73	7.69	7.84
C[N+](C)(C)C[C@@H]1C[S+]([O-])[C@@](c2ccccc2)(C2CCCCC2)O1.[I-] (single isomer, unassigned; (+)-8)	5.56	5.44	5.96
C[N+](C)(C)C[C@@H]1C[S+]([O-])[C@@](c2ccccc2)(C2CCCCC2)O1.[I-] (single isomer, unassigned; (-)-7)	5.49	5.37	5.52
C[N+](C)(C)C[C@@H]1C[S+]([O-])[C@@](c2ccccc2)(C2CCCCC2)O1.[I-] (single isomer, unassigned; (-)-8)	6.07	6.01	6.17
C[N+](C)(C)C[C@@H]1C[S@@+]([O-])[C@](c2ccccc2)(C2CCCCC2)O1.[I-] (stereo in doubt; (+)-3)	5.94	5.54	6.07
C[N+](C)(C)C[C@@H]1C[S@+]([O-])[C@](c2ccccc2)(C2CCCCC2)O1.[I-] (stereo in doubt; (+)-4)	7.19	6.8	7.19
C[N+](C)(C)C[C@@H]1C[S@+]([O-])[C@](c2ccccc2)(C2CCCCC2)O1.[I-] (stereo in doubt; (+\-)-4)	6.96	6.53	6.91
C[N+](C)(C)C[C@@H]1C[S@@+]([O-])[C@](c2ccccc2)(C2CCCCC2)O1.[I-] (stereo in doubt; (-)-3)	5.88	6.24	5.75
C[N+](C)(C)C[C@@H]1C[S@+]([O-])[C@](c2ccccc2)(C2CCCCC2)O1.[I-] (stereo in doubt; (-)-4)	5.52	5.48	5.55
